Laboratory results taken from ChEMBL document CHEMBL1130100, “Stabilized analogs of thymopentin. 3. Evaluation of ketomethylene pseudopeptides for antiarthritic properties” (1997).
Values joined by “and” are separate entries in the source; they are usually repeats but may differ in a detail not shown here. Equal values may be shown once.

Columns and labels:
Assay type in all cases: functional
Mus musculus [1] = test: (§1) Extent of paw swelling after treatment with thymopentin-5 (TP-5) compound in the Mouse Type II collagen arthritis at a dosage of 1.0 mg/kg on day 44
Summary of the method: (§2)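 DBA/1 Lac mice immunized with bovine type II collagen (100 μg) in Freund's complete adjuvant at four to six back sites, then boosted ip (100 μg) on day 21. Dosing was iv in sterile saline every second day from day 19 through day 40, 12 mice per dose. Each hind paw was measured by caliper. Result given as % of untreated swelling after subtracting age-matched normal paw.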

Mus musculus [2] = test: as §1; summary of the method: as §2; remark: listed apart in the source
Mus musculus [3] = test: On set and incidence of arthritis in the Mouse Type II collagen model at 0.5 dose mg/kg on day 37, expressed as ratio of number treated to that of control
Summary of the method: (§3)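 DBA/1 Lac mice sensitized with bovine type II collagen (100 μg) in Freund's complete adjuvant, ip boost (100 μg) on day 21. Freshly dissolved compound in sterile saline was given iv every second day, day 19 through day 40, groups of 12. A mouse was scored arthritic if erythema or edema was present on any digit, paw or appendage. Incidence reported as number positive of 12.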

Mus musculus [4] = test: On set and incidence of arthritis in the Mouse Type II collagen model following 0.5 mg/kg on day 30.; summary of the method: as §3
Mus musculus [5] = test: On set and incidence of arthritis in the Mouse Type II collagen model at 0.5 dose mg/kg on day 40, expressed as ratio of number treated to that of control; summary of the method: as §3
Mus musculus [6] = test: On set and incidence of arthritis in the Mouse Type II collagen model at 0.5 dose mg/kg on day 44, expressed as ratio of number treated to that of control; summary of the method: as §3
Mus musculus [7] = test: 60 Extent of paw swelling after treatment with thymopentin-5 (TP-5) compound in the Mouse Type II collagen arthritis at a dosage of 1.0 mg/kg on day 30; summary of the method: as §2
Rattus norvegicus [8] = test: extent of paw swelling following treatment with the compound in the rat adjuvant arthritis model observed on day 12 at 0.050 mg/kg dose; details: dose 0.05 mg/kg
Summary of the method: (§4)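 Rat adjuvant arthritis with iv dosing every second day, starting 2 days before the adjuvant/antigen challenge. Initial doses ranged 0.05 to 0.50 mg/kg, eight rats per dose. Each hind paw was measured by caliper. Swelling minus age-matched normal paw, expressed as % of untreated animals.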

Mus musculus [9] = test: Extent of paw swelling after treatment with thymopentin-5 (TP-5) compound in the Mouse Type II collagen arthritis at 1 mg/kg on day 30.; details: 1 mg/kg; summary of the method: as §2
Rattus norvegicus [10] = test: extent of paw swelling following treatment with the compound in the rat adjuvant arthritis model observed on day 19 at 0.050 mg/kg dose; details: dose 0.05 mg/kg; summary of the method: as §4
Rattus norvegicus [11] = test: extent of paw swelling following treatment with the compound in the rat adjuvant arthritis model observed on day 16 at 0.050 mg/kg dose; details: dose 0.05 mg/kg; summary of the method: as §4
Rattus norvegicus [12] = test: extent of paw swelling following treatment with the compound in the rat adjuvant arthritis model observed on day 19 at 0.50 mg/kg dose; details: dose 0.5 mg/kg; summary of the method: as §4
Rattus norvegicus [13] = test: extent of paw swelling following treatment with the compound in the rat adjuvant arthritis model observed on day 12 at 0.50 mg/kg dose; details: dose 0.5 mg/kg; summary of the method: as §4
Rattus norvegicus [14] = test: extent of paw swelling following treatment with the compound in the rat adjuvant arthritis model observed on day 16 at 0.50 mg/kg dose; details: dose 0.5 mg/kg; summary of the method: as §4
Mus musculus [15] = test: Extent of paw swelling after treatment with thymopentin-5 (TP-5) compound in the Mouse Type II collagen arthritis at a dosage of 0.03 mg/kg on day 30; summary of the method: as §2

## CCCCC(CC(=O)[C@@H](N)CCCN=C(N)N)C(=O)N[C@@H](CC(=O)O)C(=O)NC(C(=O)C[C@H](C(=O)O)C(C)C)C(C)C (stereo in doubt; 1h-A)
Mus musculus [1]
  Paw swelling: 95% and 75% and 63%
Mus musculus [2]
  Paw swelling: 63%
Mus musculus [3]
  No. of mice: 10
Mus musculus [4]; 0.5 mg/kg
  No. of mice: 7
Mus musculus [5]
  No. of mice: 10
Mus musculus [6]
  No. of mice: 10

## CCCC[C@@H](C(=O)N[C@@H](CC(=O)O)C(=O)N[C@H](C(=O)C[C@H](C(=O)O)C(C)C)C(C)C)N(C)C(=O)[C@@H](N)CCCN=C(N)N (stereo in doubt; 1m-A)
Mus musculus [7]
  Paw swelling: 60%
Mus musculus [3]
  No. of mice: 6
Rattus norvegicus [8]
  Paw swelling: 0%
Mus musculus [4]; 0.5 mg/kg
  No. of mice: 3
Mus musculus [9]
  Paw swelling: 73% and 58%
Rattus norvegicus [10]
  Paw swelling: 45%
Mus musculus [5]
  No. of mice: 7
Mus musculus [6]
  No. of mice: 7
Rattus norvegicus [11]
  Paw swelling: 80%

## CC(C)[C@H](CC(=O)[C@H](CC(=O)O)NC(=O)[C@H](CCCCN)NC(=O)[C@@H](N)CCCN=C(N)N)C(=O)N[C@@H](Cc1ccccc1)C(=O)O (stereo in doubt; 3a-A)
Rattus norvegicus [12]
  Paw swelling: 39%
Rattus norvegicus [13]
  Paw swelling: 0%
Mus musculus [3]
  No. of mice: 8
Mus musculus [4]
  No. of mice: 5
Mus musculus [6]
  No. of mice: 9
Rattus norvegicus [14]
  Paw swelling: 100%
Mus musculus [15]
  Paw swelling: 30% and 70% and 73%
